The source of these data is ChEMBL document CHEMBL3414442, “Synthesis and biological evaluation of 2,4-diaminopyrimidines as selective Aurora A kinase inhibitors” (Eur J Med Chem, 2015).

The subject of one test is A549. The test is described as follows: Cytotoxicity against human A549 cells after 48 hrs by MTT assay. The test is classed as functional, cell-based. Conditions: A549, 48 h. In outline: (§1)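 Cells were grown at 37 °C in 5% CO2, plated and left to attach for 4–6 h, then exposed to five concentrations (dissolved in saline) in quadruplicate wells for 48 h. MTT was added for 4 h, formazan was dissolved in DMSO, and A490 was read. IC50 was taken from a log plot of percent of control versus concentration, as the mean of three independent experiments.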
On the technique in general: Formazan colour is commonly taken as a measure of viable cells.

Test [1] has as its system HeLa. Description: Cytotoxicity against human HeLa cells after 48 hrs by MTT assay. The test is classed as functional, cell-based. In outline: as §1
A short description of test [2]: Cytotoxicity against human HCT8 cells after 48 hrs by MTT assay. It counts as functional, cell-based. Conditions: HCT-8, 48 h. The gist of the method:
as §1

The subject of a further test is HepG2. Description: Cytotoxicity against human HepG2 cells after 48 hrs by MTT assay. Conditions: HepG2, 48 h. The test is classed as functional, cell-based. The gist of the method: as §1
Test [3] concerns HeLa. Description: Increase in cyclin B1 protein expression in human HeLa cells at 500 nM by Western blot method. It counts as functional, cell-based. The gist of the method:
(§2)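 Lysates were boiled for 10 min and centrifuged. Proteins were separated, transferred to nitrocellulose, probed for cyclin B1 with antibodies and developed.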

Test [4] relates to HeLa. Description: Induction of cell cycle arrest in human HeLa cells assessed as accumulation at G2/M phase after 12 hrs by propidium iodide staining based flow cytometry. It counts as functional.
For test [5], the system named is HeLa. The test is described as follows: Induction of cell cycle arrest in human HeLa cells assessed as accumulation at G1 phase at 5 uM after 12 hrs by propidium iodide staining based flow cytometry (reference value: 73%). It counts as functional.
The target of test [6] is T1, Aurora kinase A (Homo sapiens) (UniProt O14965).
T1 sequence (whole entry): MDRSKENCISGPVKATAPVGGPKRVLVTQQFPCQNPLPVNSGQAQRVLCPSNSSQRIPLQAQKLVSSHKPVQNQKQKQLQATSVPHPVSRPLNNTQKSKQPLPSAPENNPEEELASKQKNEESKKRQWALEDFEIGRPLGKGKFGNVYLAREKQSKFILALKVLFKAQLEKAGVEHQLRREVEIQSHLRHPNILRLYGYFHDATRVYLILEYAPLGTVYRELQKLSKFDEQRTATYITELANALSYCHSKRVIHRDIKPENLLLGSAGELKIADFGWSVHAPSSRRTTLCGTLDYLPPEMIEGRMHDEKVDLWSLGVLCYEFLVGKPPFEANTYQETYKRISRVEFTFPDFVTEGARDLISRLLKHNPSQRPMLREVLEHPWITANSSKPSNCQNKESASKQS
The test is described as follows: Inhibition of Aurora A in human HeLa cells after 12 hrs by Western blot method. It counts as cell-based. The gist of the method: (§3)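 HeLa cells were treated for 12 h at 10, 25 or 50 nM. They were washed in PBS and lysed in Tris-HCl pH 7.5 buffer with EDTA, NaCl, PMSF and 1% SDS, then boiled for 10 min. Proteins were separated, blotted onto nitrocellulose and probed with antibodies against Aurora A or Aurora B.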
For orientation: Immunoblotting shows a protein as a band on a membrane.

Test [7] concerns the target T1, Aurora kinase A (Homo sapiens). The test is described as follows: Inhibition of Aurora A in human HeLa cells at. The test is classed as cell-based.
Test [8] has as its target T2, Aurora kinase B (Homo sapiens, UniProt Q96GD4). The test is described as follows: Inhibition of Aurora B in human HeLa cells at. The test is classed as cell-based.
The target in test [9] is T1, Aurora kinase A (Homo sapiens). The test is described as follows: Inhibition of Aurora A in human HeLa cells at >10 nM after 12 hrs by ELISA method. The test is classed as cell-based. The gist of the method: (§4)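 HeLa cells were treated for 12 h. A sandwich ELISA used plates coated with anti-human Aurora A or B antibody and an HRP-labelled detection antibody. TMB substrate was added, the reaction was stopped with sulphuric acid, and absorbance was read at 450 nm.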

Test [10] addresses T2, Aurora kinase B. The test is described as follows: Inhibition of Aurora B in human HeLa cells after 12 hrs by ELISA method. The test is classed as cell-based. (In an ELISA, binding on a coated surface is turned into a signal by an enzyme label.)
In test [11] the test system is HeLa. The test is described as follows: Increase in cyclin B1 protein expression in human HeLa cells at 100 nM by Western blot method. The test is classed as functional, cell-based. In outline: as §2
For test [12], the system named is HeLa. The test is described as follows: Induction of cell cycle arrest in human HeLa cells assessed as accumulation at G1 phase at 2 uM after 12 hrs by propidium iodide staining based flow cytometry (reference value: 73%). It counts as functional.
The test system of test [13] is HeLa. Description: Selectivity index, ratio of IC50 for Aurora B in human HeLa cells to IC50 for Aurora A in human HeLa cells. It counts as cell-based.
For test [14], the system named is HeLa. Description: Induction of cell cycle arrest in human HeLa cells assessed as accumulation at S phase at 5 uM after 12 hrs by propidium iodide staining based flow cytometry (reference value: 16.6%). It counts as functional.
The target in test [15] is T2, Aurora kinase B. The test is described as follows: Inhibition of Aurora B in human HeLa cells at >10 nM after 12 hrs by ELISA method. The test is classed as cell-based. The gist of the method: as §4
For the next test, the target named is T3, Aurora kinase A (Homo sapiens, UniProt O14965).
T3 sequence (O14965 whole entry): T1 sequence (whole entry)
The test is described as follows: Inhibition of Aurora A in human HeLa cells after 12 hrs by ELISA method. It counts as cell-based.

The subject of test [16] is HeLa. Description: Induction of cell cycle arrest in human HeLa cells assessed as accumulation at G2/M phase at 5 uM after 12 hrs by propidium iodide staining based flow cytometry (reference value: 10.2%). It counts as functional.
Test [17] concerns HeLa. Description: Induction of cell cycle arrest in human HeLa cells assessed as accumulation at G2/M phase at 2 uM after 12 hrs by propidium iodide staining based flow cytometry (reference value: 10.2%). The test is classed as functional.
Test [18] has as its target T2, Aurora kinase B. The test is described as follows: Inhibition of Aurora B in human HeLa cells after 12 hrs by Western blot method. It counts as cell-based. In outline:
as §3

For test [19], the system named is HeLa. The test is described as follows: Induction of cell cycle arrest in human HeLa cells assessed as accumulation at S phase at 2 uM after 12 hrs by propidium iodide staining based flow cytometry (reference value: 16.6%). The test is classed as functional.

Active and inactive are the calls of the source. No cut-off for these calls is given here.

T2 sequence (Q96GD4 whole entry): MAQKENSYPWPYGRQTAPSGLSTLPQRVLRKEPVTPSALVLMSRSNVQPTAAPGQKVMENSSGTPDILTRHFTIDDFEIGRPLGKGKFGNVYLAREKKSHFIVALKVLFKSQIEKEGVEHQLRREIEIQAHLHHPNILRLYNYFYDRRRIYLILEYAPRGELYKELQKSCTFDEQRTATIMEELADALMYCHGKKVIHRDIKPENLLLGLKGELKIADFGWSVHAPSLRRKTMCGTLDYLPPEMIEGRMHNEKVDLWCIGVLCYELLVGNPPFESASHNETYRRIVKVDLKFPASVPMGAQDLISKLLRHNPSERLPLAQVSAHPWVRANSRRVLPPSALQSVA

In general, IC50 refers to the concentration at which inhibition is half-maximal. A higher IC50 goes with weaker potency. For `COc1cc(C(=O)NC2CCN(C)CC2)ccc1Nc1ncc(Br)c(NC2CCCC2)n1`, the IC50 was determined as 2.5 µM in the test on A549, 3.5 µM with HeLa [1], 12 µM in test [2] and 4.9 µM in the test on HepG2.

Consider `CCCNc1nc(Nc2ccc(N3CCOCC3)cc2)ncc1F`, for which the half-maximal inhibitory concentration (IC50) in the test with A549 turned out to be 8.8 µM; in the test with HeLa [1] it was 7.3 µM; in test [2] it was 73.9 µM; in the test on HepG2 it was 20 µM.

`CN1CCN(c2ccc(Nc3ncc([N+](=O)[O-])c(NC4CCCC4)n3)cc2)CC1`: the 50% inhibitory concentration (IC50) was determined as 4.6 µM with A549, 3.8 µM in the test on HeLa [1], 53.7 µM in test [2] and 5.2 µM in the test on HepG2.

Regarding `CN1CCC(NC(=O)c2ccc(Nc3ncc(Br)c(NC4CCCC4)n3)cc2)CC1`, the IC50 was 0.5 µM in the test with A549; 430 nM against Aurora kinase B [10]; 0.9 µM with HeLa [1]; 12 nM against Aurora kinase A; 3.6 µM in test [2]; 2.4 µM with HepG2. In addition, the inhibition entry (in the test with HeLa [3]; in [9]; in the test on HeLa [11]; on Aurora kinase B [15]) was “Active” throughout. Moreover, the Activity entry in the test with HeLa [4] was “Dose-dependent effect”; in the test on HeLa [5], 50.5%; in the test on HeLa [12], 56.2%; in the test on HeLa [14], 6%; in the test on HeLa [16], 43.5%; in the test with HeLa [17], 33.2%. Further, the Activity with HeLa [19] is 10.6%. Also, the inhibition result (in test [6]; on Aurora kinase B [18]) was “Dose-dependent effect” each time. Besides, the inhibition entry (in test [7]; at Aurora kinase B [8]) was “inactive” in each case. For the same compound, the Ratio IC50 with HeLa [13] turned out to be 35.

Consider `CN1CCC(NC(=O)c2ccc(Nc3ncc(Cl)c(NC4CCCC4)n3)cc2)CC1`, for which the IC50 was found to be 1.8 µM in the test with A549, 1.5 µM with HeLa [1], 4.6 µM in [2] and 2.2 µM in the test with HepG2.

Take `CCCNc1nc(Nc2ccc(N3CCN(C)CC3)cc2)ncc1F`: the IC50 in the test with A549 is 5.1 µM; in the test on HeLa [1], 14.2 µM; in test [2] it was 50 µM; in the test on HepG2, 35 µM.

Regarding `CN1CCC(NC(=O)c2ccc(Nc3ncc([N+](=O)[O-])c(NC4CCCC4)n3)cc2)CC1`, the IC50 in the test with A549 turned out to be 42.3 µM; in the test with HeLa [1], 21.7 µM; in test [2] it was 15.6 µM; in the test with HepG2, 5.8 µM.

Consider `CN1CCN(c2ccc(Nc3ncc(N)c(NC4CCCC4)n3)cc2)CC1`, for which the IC50 in the test on A549 came to 27 µM; with HeLa [1], 9.7 µM; in test [2], 4.2 µM; with HepG2, 18.5 µM.

Regarding `Fc1cnc(Nc2ccc(N3CCOCC3)cc2)nc1NC1CC1`, the IC50 turned out to be 8.7 µM in the test on A549, 6 µM in the test on HeLa [1], 40.3 µM in [2] and 33 µM with HepG2.

Consider `CN1CCC(NC(=O)c2ccc(Nc3ncc(F)c(NC4CCCC4)n3)cc2)CC1`, for which the IC50 is 10.3 µM in the test on A549, 45.5 µM in the test with HeLa [1], 16 µM in test [2] and 10 µM in the test on HepG2.

Consider `CN1CCN(c2ccc(Nc3ncc(F)c(NC4CCCC4)n3)cc2)CC1`, for which the IC50 with A549 worked out at 37.2 µM; with HeLa [1] it was 20 µM; in [2] it was 29 µM; with HepG2 it was 25 µM.

As for `COc1cc(C(=O)NC2CCN(C)CC2)ccc1Nc1ncc(Cl)c(NC2CCCC2)n1`, the IC50 was 5.3 µM in the test with A549, 2.7 µM in the test on HeLa [1], 4.4 µM in test [2] and 9.3 µM with HepG2.

Turning to `COc1cc(C(=O)NC2CCN(C)CC2)ccc1Nc1ncc(F)c(NC2CCCC2)n1`, the IC50 stood at 2.1 µM in the test with A549; 395 nM at Aurora kinase B [10]; 2.2 µM with HeLa [1]; 43 nM on Aurora kinase A; 2.1 µM in [2]; 4.5 µM with HepG2. Further, the inhibition entry (in [6]; at Aurora kinase B [18]) was “Dose-dependent effect” throughout. The Ratio IC50 in the test with HeLa [13] worked out at 9.

Take `Cc1cc(Nc2cc(N3CCN(C)CC3)nc(Sc3ccc(NC(=O)C4CC4)cc3)n2)n[nH]1` [TOZASERTIB]: the IC50 in the test on A549 was 19.4 µM; in the test with HeLa [1], 27.3 µM; in test [2] it was 44.6 µM; with HepG2 it was 63.4 µM.

Turning to `O=[N+]([O-])c1cnc(Nc2ccc(N3CCOCC3)cc2)nc1NC1CCCC1`, the IC50 stood at 63.7 µM in the test on A549, 36.4 µM in the test with HeLa [1], 20 µM in test [2] and 21.9 µM in the test on HepG2.

For the compound `Fc1cnc(Nc2ccc(N3CCOCC3)cc2)nc1NC1CCCC1`, the IC50 was found to be 17.3 µM in the test with A549, 31.4 µM in the test on HeLa [1], 24 µM in test [2] and 36.5 µM with HepG2.
